pKi: −log10 of the molar value.

Experiment [1] addresses T1, P2Y purinoceptor 11 (Homo sapiens, UniProt Q96G91).
T1 sequence (Q96G91 whole entry): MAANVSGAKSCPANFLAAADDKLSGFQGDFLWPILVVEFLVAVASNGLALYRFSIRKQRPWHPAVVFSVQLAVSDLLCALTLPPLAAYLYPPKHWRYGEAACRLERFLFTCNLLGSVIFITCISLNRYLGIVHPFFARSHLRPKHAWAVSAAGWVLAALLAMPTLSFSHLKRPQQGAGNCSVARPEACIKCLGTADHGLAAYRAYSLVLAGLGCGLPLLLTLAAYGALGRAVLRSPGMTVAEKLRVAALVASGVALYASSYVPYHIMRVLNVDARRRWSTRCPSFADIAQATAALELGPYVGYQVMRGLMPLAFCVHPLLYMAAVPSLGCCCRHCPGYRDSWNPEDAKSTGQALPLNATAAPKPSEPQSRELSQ
Briefly: Inhibitory concentration against P2Y purinoceptor 11 expressed in 1321N1 astrocytoma cells; n=4. It is filed as cell-based. The essentials: (§1)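 Human P2Y11 stably expressed in 1321N1 astrocytoma cells (G418 selection), loaded with Oregon Green 488 BAPTA-1/AM (3 µM, 60 min, 25 °C) in Krebs-HEPES. Compound preincubated 30 min at 37 °C before injection of 1 µM ATPγS. Ca2+ fluorescence read at ex 485/em 520 nm for 30 s. IC50 from concentration-inhibition curves; independent experiments each run in triplicate.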

Experiment [2] addresses T2, P2Y purinoceptor 11 (Homo sapiens) (UniProt Q96G91).
T2 sequence (whole entry): T1 sequence (Q96G91 whole entry)
Briefly: Percent inhibition of agonist-induced calcium mobilization at P2Y purinoceptor 11 recombinantly expressed in human 1321N1 astrocytoma cells at 100 uM dose. (A change in cytosolic calcium serves as a functional read-out for many receptors and channels.)

Experiment [3] has as its target P2Y purinoceptor 2 (Homo sapiens, UniProt P41231). As to the kind of experiment: Percent inhibition of agonist-induced calcium mobilization at P2Y purinoceptor 2 recombinantly expressed in human HEK293 cells at 100 uM dose. Conditions: in the assay text read “native in” for “recombinantly expressed in”. The class given is functional, cell-based. An outline of the steps:
(§2)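 Single 100 µM antagonist dose, preincubated 30 min at 37 °C, in a Ca2+ fluorescence assay (Oregon Green 488 BAPTA-1/AM). Agonists: 31.6 nM 2-MeSADP for native P2Y1 and 3.16 µM UTP for native P2Y2, both in HEK293 cells; 1 µM ATPγS for recombinant P2Y11 in 1321N1 cells. Response expressed as % of agonist control; mean ± SEM, n ≥ 3.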

Experiment [4] concerns the target T2, P2Y purinoceptor 11 (Homo sapiens). As to the kind of experiment: Relative potency was measured against P2Y purinoceptor 11. The class given is functional.
The target in experiment [5] is P2Y purinoceptor 1 (Homo sapiens, UniProt P47900). Briefly: Percent inhibition of agonist-induced calcium mobilization at P2Y purinoceptor 1 recombinantly expressed in human HEK293 cells at 100 uM dose. The class given is functional, cell-based. Conditions: in the assay text read “native in” for “recombinantly expressed in”. The essentials:
as §2

Experiment [6] addresses T1, P2Y purinoceptor 11. Briefly: Inhibitory concentration against P2Y purinoceptor 11 expressed in 1321N1 astrocytoma cells; n=7. The class given is cell-based. The essentials:
as §1

Experiment [7] has as its target T1, P2Y purinoceptor 11. As to the kind of experiment: Inhibitory concentration against P2Y purinoceptor 11 expressed in 1321N1 astrocytoma cells; n=3. The class given is cell-based. An outline of the steps:
as §1

In experiment [8] the target is T1, P2Y purinoceptor 11. Briefly: Inhibitory concentration against P2Y purinoceptor 11 expressed in 1321N1 astrocytoma cells; n=6. It is filed as cell-based. The essentials: as §1

Chain of P2Y purinoceptor 1 (P47900 whole entry): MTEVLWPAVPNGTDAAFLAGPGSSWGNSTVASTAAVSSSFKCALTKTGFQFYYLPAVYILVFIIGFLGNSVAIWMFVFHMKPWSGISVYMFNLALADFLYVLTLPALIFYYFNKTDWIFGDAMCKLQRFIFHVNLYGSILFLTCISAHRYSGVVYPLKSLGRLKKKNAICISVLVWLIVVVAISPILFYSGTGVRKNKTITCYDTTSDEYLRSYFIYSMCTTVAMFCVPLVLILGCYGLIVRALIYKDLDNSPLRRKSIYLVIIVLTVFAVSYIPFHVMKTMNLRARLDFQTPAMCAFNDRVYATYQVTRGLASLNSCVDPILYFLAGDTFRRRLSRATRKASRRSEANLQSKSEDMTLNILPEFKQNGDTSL
Chain of P2Y purinoceptor 2 (P41231 whole entry): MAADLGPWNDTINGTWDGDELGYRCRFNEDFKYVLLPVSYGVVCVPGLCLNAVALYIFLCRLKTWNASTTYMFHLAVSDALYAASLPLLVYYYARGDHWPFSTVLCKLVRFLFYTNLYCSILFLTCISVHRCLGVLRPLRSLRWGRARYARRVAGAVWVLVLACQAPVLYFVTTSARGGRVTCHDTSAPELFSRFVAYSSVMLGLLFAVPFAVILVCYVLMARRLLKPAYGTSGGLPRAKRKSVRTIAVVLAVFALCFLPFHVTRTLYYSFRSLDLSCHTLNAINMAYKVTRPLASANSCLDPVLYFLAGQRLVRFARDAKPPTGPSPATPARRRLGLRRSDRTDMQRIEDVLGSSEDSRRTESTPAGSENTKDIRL

By pKi is commonly meant the negative decadic logarithm of the Ki, by convention in mol/L. Usually inhibition stands for the change of the read-out against control, counted positive when it falls. `COCc1ccc(C(=O)Nc2ccc(S(=O)(=O)O)c3cc(S(=O)(=O)O)cc(S(=O)(=O)O)c23)cc1NC(=O)c1cccc(NC(=O)Nc2cccc(C(=O)Nc3cc(C(=O)Nc4ccc(S(=O)(=O)O)c5cc(S(=O)(=O)O)cc(S(=O)(=O)O)c45)ccc3COC)c2)c1`: the pKi in experiment [1] was 5.62. The inhibition in experiment [2] worked out at 71.6%; in experiment [3], 44.3%; in experiment [5], 47.5%. For the same molecule, the Rel potency in experiment [4] was found to be 1.9.

As to `O=C(Nc1cccc(C(=O)Nc2cc(C(=O)Nc3ccc(S(=O)(=O)O)c4cc(S(=O)(=O)O)cc(S(=O)(=O)O)c34)ccc2Cl)c1)Nc1cccc(C(=O)Nc2cc(C(=O)Nc3ccc(S(=O)(=O)O)c4cc(S(=O)(=O)O)cc(S(=O)(=O)O)c34)ccc2Cl)c1`, the inhibition was determined as 93% in experiment [2], 55.2% in experiment [3] and 40.6% in experiment [5]. For the same molecule, the negative-log Ki (pKi) in experiment [6] was 6.97. For the same molecule, the Rel potency in experiment [4] was 42.

Take `COc1ccc(C(=O)Nc2ccc(S(=O)(=O)O)c3cc(S(=O)(=O)O)cc(S(=O)(=O)O)c23)cc1NC(=O)Nc1cc(C(=O)Nc2ccc(S(=O)(=O)O)c3cc(S(=O)(=O)O)cc(S(=O)(=O)O)c23)ccc1OC`: the figures for the inhibition in experiment [2], in experiment [3] and in experiment [5] were 11.2%, 53.6% and 40%, respectively.

With `O=C(Nc1cccc(C(=O)Nc2ccc(S(=O)(=O)O)c3cc(S(=O)(=O)O)cc(S(=O)(=O)O)c23)c1)Nc1cccc(C(=O)Nc2ccc(S(=O)(=O)O)c3cc(S(=O)(=O)O)cc(S(=O)(=O)O)c23)c1`, the inhibition was determined as 54.2% in experiment [2], 24% in experiment [3] and 19.7% in experiment [5].

On to `CC(C)c1ccc(C(=O)Nc2ccc(S(=O)(=O)O)c3cc(S(=O)(=O)O)cc(S(=O)(=O)O)c23)cc1NC(=O)c1cccc(NC(=O)Nc2cccc(C(=O)Nc3cc(C(=O)Nc4ccc(S(=O)(=O)O)c5cc(S(=O)(=O)O)cc(S(=O)(=O)O)c45)ccc3C(C)C)c2)c1`, for which the inhibition stood at 83.1% in experiment [2], 31.1% in experiment [3] and 45% in experiment [5]. In addition, in experiment [4], the Rel potency was 10. In experiment [7], this molecule gave a pKi of 6.35.

In the case of `COc1ccc(C(=O)Nc2ccc(S(=O)(=O)O)c3cc(S(=O)(=O)O)cc(S(=O)(=O)O)c23)cc1NC(=O)c1cccc(NC(=O)Nc2cccc(C(=O)Nc3cc(C(=O)Nc4ccc(S(=O)(=O)O)c5cc(S(=O)(=O)O)cc(S(=O)(=O)O)c45)ccc3OC)c2)c1`, the inhibition in experiment [2] was 92.2%; in experiment [3], 44.9%; in experiment [5], 23.2%. Besides, in experiment [6], the pKi is 7.12. Besides, the Rel potency in experiment [4] is 59.

Consider `CC(C)c1ccc(C(=O)Nc2ccc(S(=O)(=O)O)c3cc(S(=O)(=O)O)cc(S(=O)(=O)O)c23)cc1NC(=O)Nc1cc(C(=O)Nc2ccc(S(=O)(=O)O)c3cc(S(=O)(=O)O)cc(S(=O)(=O)O)c23)ccc1C(C)C`, for which the figures for the inhibition in experiment [2], in experiment [3] and in experiment [5] were 23.2%, 14.2% and 28.7%, respectively.

Regarding `Cc1ccc(C(=O)Nc2ccc(S(=O)(=O)O)c3cc(S(=O)(=O)O)cc(S(=O)(=O)O)c23)cc1NC(=O)Nc1cc(C(=O)Nc2ccc(S(=O)(=O)O)c3cc(S(=O)(=O)O)cc(S(=O)(=O)O)c23)ccc1C`, the inhibition in experiment [2] is 86.6%; in experiment [3] it was 28.4%; in experiment [5] it was 0%. In experiment [4], this molecule displayed a Rel potency of 0.6. The negative-log Ki (pKi) in experiment [7] is 5.12.

For `Cc1ccc(C(=O)Nc2ccc(S(=O)(=O)O)c3cc(S(=O)(=O)O)cc(S(=O)(=O)O)c23)cc1NC(=O)c1cccc(NC(=O)Nc2cccc(C(=O)Nc3cc(C(=O)Nc4ccc(S(=O)(=O)O)c5cc(S(=O)(=O)O)cc(S(=O)(=O)O)c45)ccc3C)c2)c1` [SURAMIN], the inhibition in experiment [2] turned out to be 93.7%; in experiment [3], 50.5%; in experiment [5] it was 54.5%. In addition, the Rel potency in experiment [4] is 15. In addition, the pKi in experiment [8] was 6.52.

For the molecule `CCc1ccc(C(=O)Nc2ccc(S(=O)(=O)O)c3cc(S(=O)(=O)O)cc(S(=O)(=O)O)c23)cc1NC(=O)Nc1cc(C(=O)Nc2ccc(S(=O)(=O)O)c3cc(S(=O)(=O)O)cc(S(=O)(=O)O)c23)ccc1CC`, the inhibition was 39.9% in experiment [2], 20.8% in experiment [3] and 38.4% in experiment [5].

Take `O=C(Nc1cc(C(=O)Nc2ccc(S(=O)(=O)O)c3cc(S(=O)(=O)O)cc(S(=O)(=O)O)c23)ccc1-c1ccccc1)Nc1cc(C(=O)Nc2ccc(S(=O)(=O)O)c3cc(S(=O)(=O)O)cc(S(=O)(=O)O)c23)ccc1-c1ccccc1`: the inhibition in experiment [2] is 35.9%; in experiment [3], 0%; in experiment [5] it was 34.2%.

As to `COCc1ccc(C(=O)Nc2ccc(S(=O)(=O)O)c3cc(S(=O)(=O)O)cc(S(=O)(=O)O)c23)cc1NC(=O)Nc1cc(C(=O)Nc2ccc(S(=O)(=O)O)c3cc(S(=O)(=O)O)cc(S(=O)(=O)O)c23)ccc1COC`, the inhibition in experiment [2] came out at 23.8%; in experiment [3], 13%; in experiment [5], 31.7%.

As to `O=C(Nc1cc(C(=O)Nc2ccc(S(=O)(=O)O)c3cc(S(=O)(=O)O)cc(S(=O)(=O)O)c23)ccc1Cl)Nc1cc(C(=O)Nc2ccc(S(=O)(=O)O)c3cc(S(=O)(=O)O)cc(S(=O)(=O)O)c23)ccc1Cl`, the values for the inhibition in experiment [2], in experiment [3] and in experiment [5] were 59%, 0% and 57.8%, respectively.

As for `O=C(Nc1cc(C(=O)Nc2ccc(S(=O)(=O)O)c3cc(S(=O)(=O)O)cc(S(=O)(=O)O)c23)ccc1F)Nc1cc(C(=O)Nc2ccc(S(=O)(=O)O)c3cc(S(=O)(=O)O)cc(S(=O)(=O)O)c23)ccc1F`, the inhibition came out at 64.7% in experiment [2], 0% in experiment [3] and 60% in experiment [5].

As to `O=C(Nc1cccc(C(=O)Nc2cc(C(=O)Nc3ccc(S(=O)(=O)O)c4cc(S(=O)(=O)O)cc(S(=O)(=O)O)c34)ccc2-c2ccccc2)c1)Nc1cccc(C(=O)Nc2cc(C(=O)Nc3ccc(S(=O)(=O)O)c4cc(S(=O)(=O)O)cc(S(=O)(=O)O)c34)ccc2-c2ccccc2)c1`, the inhibition in experiment [2] is 79.9%; in experiment [3], 73.2%; in experiment [5], 75.1%. In experiment [4], this molecule had a Rel potency of 15. The pKi in experiment [7] is 6.52.

Consider `CCc1ccc(C(=O)Nc2ccc(S(=O)(=O)O)c3cc(S(=O)(=O)O)cc(S(=O)(=O)O)c23)cc1NC(=O)c1cccc(NC(=O)Nc2cccc(C(=O)Nc3cc(C(=O)Nc4ccc(S(=O)(=O)O)c5cc(S(=O)(=O)O)cc(S(=O)(=O)O)c45)ccc3CC)c2)c1`, for which the inhibition in experiment [2] stood at 84.9%; in experiment [3], 48.8%; in experiment [5], 48.7%. The same molecule came in with a Rel potency in experiment [4] of 4.5. The same molecule showed a pKi in experiment [7] of 6.00.

The record behind these values is ChEMBL document CHEMBL1140384, “Synthesis and structure-activity relationships of suramin-derived P2Y11 receptor antagonists with nanomolar potency” (J Med Chem, 2005).
